Measurements gathered from unrelated publications.
Protocols differ between the studies behind these lines.
Target: Leukocyte tyrosine kinase receptor (LTK, Homo sapiens, UniProt P29376)

COc1ccnn2ncc(-c3ccnc(N(C)C)n3)c12  remaining binding (binding; 1 µM): 98%
C=CC(=O)N1CCC(C(=O)NCC(=O)N2CCN(c3nc(-c4cnc(N)nc4C(F)F)nc(N4CCOCC4)n3)CC2)CC1  remaining binding (binding, competition with immobilised ligand; 1 µM): 100%
C[C@@H](c1ccc(-n2cnc3c(N)ncnc32)cc1)N1CCc2nn(C)c(Cc3ccccc3)c2C1=O  remaining binding (binding, competition with immobilised ligand; 0.1 µM): 87%
COc1cnc(Nc2cccc(S(N)(=O)=O)c2)nc1N1CCN(c2ccccc2)CC1  remaining binding (binding, competition with immobilised ligand; 1 µM): 100%
Cc1cnn2ncc(-c3ccnc(N(C)C)n3)c2c1  remaining binding (binding; 1 µM): 98%
COc1ncc2cc3ccccc3nc2c1C#N  remaining binding (cell-free assay, competition with immobilised ligand; 5 µM): 100%
N[C@H]1CCN(c2nccc(-c3cnn4ncccc34)n2)C1  remaining binding (binding; 1 µM): 100%
CSc1cccnc1N1CCN(Cc2nc3ccccc3[nH]2)CC1  remaining binding (cell-free assay, competition with immobilised ligand; 1 µM): 89%
O=C(c1ccc(Nc2nccc(-c3cc4ccccc4s3)n2)cc1)N1CCC(N2CCCC2)CC1  remaining binding (binding, competition with immobilised ligand; 1 µM): 100%
O=C1CCc2cc(Nc3cc(OC4CCOCC4)c([N+](=O)[O-])cc3Cl)ccc2N1  remaining binding (cell-free assay, competition with immobilised ligand; 1 µM): 100%
O=C(c1ccc(Nc2ncc(Cl)c(-c3ccc(Cl)s3)n2)cc1)N1CCC(N2CCCC2)CC1  remaining binding (binding, competition with immobilised ligand; 1 µM): 90%
CN([C@@H]1CCc2c(CC(=O)O)c3cc(S(C)(=O)=O)ccc3n2C1)S(=O)(=O)c1ccc(F)cc1  remaining binding (cell-free assay, competition with immobilised ligand; 1 µM): 100%
CN(CCCC(F)(F)F)c1nccc(-c2cnn3ncccc23)n1  remaining binding (binding; 1 µM): 96%
CCCOc1ccc([C@@H]2[C@@H](C(=O)O)[C@H](c3ccc4c(c3)OCO4)CN2CC(=O)Nc2c(CC)cccc2CC)cc1  remaining binding (cell-free assay, competition with immobilised ligand; 1 µM): 100%
Nc1ncc2c(n1)-c1c([nH]c3ccc(C#CC4CC4)cc13)CCCC2  remaining binding (binding, competition with immobilised ligand; 1 µM): 100%
C[C@@H]1CN(c2cc(-c3n[nH]c4ccc(OC5(C)CC5)cc34)ncn2)C[C@H](C)O1  remaining binding (cell-free assay, competition with immobilised ligand; 0.1 µM): 84%
F[C@@H]1CCN(c2nccc(-c3cnn4ncccc34)n2)C1  remaining binding (binding; 1 µM): 92%
CS(=O)(=O)N1CCCC(NC(=O)[C@H](CCC2CCCCC2)NC(=O)c2ccc(CNc3ncnc4c3nnn4-c3ccccc3)cc2)C1 (stereo partly shown)  remaining binding (cell-free assay, competition with immobilised ligand; 0.1 µM): 100%
C[C@@H]1CCN(c2nccc(-c3cnn4ncccc34)n2)C1  remaining binding (binding; 1 µM): 93%
Cc1cc(-n2nc(Cc3cc(F)cc(C(F)(F)F)c3)nc2C)ccc1C(N)=O  remaining binding (cell-free assay, competition with immobilised ligand; 1 µM): 100%
O=C(c1ccc(Nc2ncc(Cl)c(-c3cc4ccccc4s3)n2)cc1)N1CCC(N2CCCC2)CC1  remaining binding (binding, competition with immobilised ligand; 1 µM): 100%
O=C(NCC1CCOCC1)c1n[nH]cc1NC(=O)c1c(F)cccc1F  remaining binding (binding, competition with immobilised ligand; 1 µM): 100%
